The values that follow come from ChEMBL document CHEMBL4007404, “Identification of High-Potency Human TLR8 and Dual TLR7/TLR8 Agonists in Pyrimidine-2,4-diamines” (J Med Chem, 2017).

Common to all, as to type: cell-based
Assay [1] concerns the target Toll-like receptor 5 (Homo sapiens) (UniProt O60602). Nature of the assay: Activity at human TLR5 expressed in HEK293 cells co-expressing secreted alkaline phosphatase assessed as induction of NF-kappaB/AP-1 promoter activity by measuring increase in secreted alkaline phosphatase level by spectrophotometric method. In outline:
(§1)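 HEK293 cells stably co-transfected with the relevant human TLR (2, 3, 4, 5, 7, 8 or 9) plus an NF-κB/AP-1-driven secreted alkaline phosphatase reporter, kept in selection medium. Cells at ~10⁵ cells/ml were exposed to graded concentrations of stimuli in 384-well format, liquid-handler assisted. Supernatant sAP was read at 620 nm with an alkaline phosphatase-specific chromogen.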

In assay [2] the target is T1, Toll-like receptor 7 (Homo sapiens, UniProt Q9NYK1).
T1 sequence (Q9NYK1 whole entry): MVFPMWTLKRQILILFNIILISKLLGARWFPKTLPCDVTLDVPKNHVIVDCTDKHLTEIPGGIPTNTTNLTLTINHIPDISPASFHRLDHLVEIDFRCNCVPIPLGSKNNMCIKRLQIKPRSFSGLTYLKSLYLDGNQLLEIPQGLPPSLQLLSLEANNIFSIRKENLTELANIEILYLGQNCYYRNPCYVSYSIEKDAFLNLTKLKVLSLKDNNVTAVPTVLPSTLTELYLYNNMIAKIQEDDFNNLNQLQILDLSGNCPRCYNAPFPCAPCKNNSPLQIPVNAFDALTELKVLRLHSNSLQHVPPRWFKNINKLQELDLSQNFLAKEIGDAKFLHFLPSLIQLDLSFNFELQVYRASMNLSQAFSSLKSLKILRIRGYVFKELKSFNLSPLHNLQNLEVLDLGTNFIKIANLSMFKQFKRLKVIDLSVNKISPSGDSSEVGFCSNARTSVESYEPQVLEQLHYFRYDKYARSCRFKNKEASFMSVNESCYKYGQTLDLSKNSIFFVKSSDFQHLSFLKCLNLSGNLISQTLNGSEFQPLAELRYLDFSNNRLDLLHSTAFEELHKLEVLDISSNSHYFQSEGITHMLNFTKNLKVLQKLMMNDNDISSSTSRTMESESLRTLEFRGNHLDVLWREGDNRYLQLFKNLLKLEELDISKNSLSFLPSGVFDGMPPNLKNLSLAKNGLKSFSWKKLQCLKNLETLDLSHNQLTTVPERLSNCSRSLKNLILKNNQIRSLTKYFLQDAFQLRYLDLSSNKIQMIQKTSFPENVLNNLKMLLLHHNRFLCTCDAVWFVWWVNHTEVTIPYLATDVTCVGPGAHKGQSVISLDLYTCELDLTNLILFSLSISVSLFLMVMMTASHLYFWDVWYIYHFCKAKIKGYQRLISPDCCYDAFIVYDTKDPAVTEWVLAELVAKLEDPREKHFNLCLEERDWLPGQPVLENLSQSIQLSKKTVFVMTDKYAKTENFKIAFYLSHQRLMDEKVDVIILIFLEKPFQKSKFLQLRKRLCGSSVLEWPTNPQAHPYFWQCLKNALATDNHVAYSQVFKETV
Briefly: Agonist activity at human TLR7 expressed in HEK293 cells co-expressing secreted alkaline phosphatase assessed as induction of NF-kappaB/AP-1 promoter activity by measuring increase in secreted alkaline phosphatase level by spectrophotometric method. In outline:
as §1

The target in assay [3] is Toll-like receptor 3 (Homo sapiens) (UniProt O15455). Nature of the assay: Activity at human TLR3 expressed in HEK293 cells co-expressing secreted alkaline phosphatase assessed as induction of NF-kappaB/AP-1 promoter activity by measuring increase in secreted alkaline phosphatase level by spectrophotometric method. The method in brief:
as §1

Assay [4] addresses Toll-like receptor 4 (Homo sapiens) (UniProt O00206). Nature of the assay: Activity at human TLR4 expressed in HEK293 cells co-expressing secreted alkaline phosphatase assessed as induction of NF-kappaB/AP-1 promoter activity by measuring increase in secreted alkaline phosphatase level by spectrophotometric method. The method in brief:
as §1

Assay [5] has as its target T2, Toll-like receptor 8 (Homo sapiens, UniProt Q9NR97).
T2 sequence (Q9NR97 whole entry): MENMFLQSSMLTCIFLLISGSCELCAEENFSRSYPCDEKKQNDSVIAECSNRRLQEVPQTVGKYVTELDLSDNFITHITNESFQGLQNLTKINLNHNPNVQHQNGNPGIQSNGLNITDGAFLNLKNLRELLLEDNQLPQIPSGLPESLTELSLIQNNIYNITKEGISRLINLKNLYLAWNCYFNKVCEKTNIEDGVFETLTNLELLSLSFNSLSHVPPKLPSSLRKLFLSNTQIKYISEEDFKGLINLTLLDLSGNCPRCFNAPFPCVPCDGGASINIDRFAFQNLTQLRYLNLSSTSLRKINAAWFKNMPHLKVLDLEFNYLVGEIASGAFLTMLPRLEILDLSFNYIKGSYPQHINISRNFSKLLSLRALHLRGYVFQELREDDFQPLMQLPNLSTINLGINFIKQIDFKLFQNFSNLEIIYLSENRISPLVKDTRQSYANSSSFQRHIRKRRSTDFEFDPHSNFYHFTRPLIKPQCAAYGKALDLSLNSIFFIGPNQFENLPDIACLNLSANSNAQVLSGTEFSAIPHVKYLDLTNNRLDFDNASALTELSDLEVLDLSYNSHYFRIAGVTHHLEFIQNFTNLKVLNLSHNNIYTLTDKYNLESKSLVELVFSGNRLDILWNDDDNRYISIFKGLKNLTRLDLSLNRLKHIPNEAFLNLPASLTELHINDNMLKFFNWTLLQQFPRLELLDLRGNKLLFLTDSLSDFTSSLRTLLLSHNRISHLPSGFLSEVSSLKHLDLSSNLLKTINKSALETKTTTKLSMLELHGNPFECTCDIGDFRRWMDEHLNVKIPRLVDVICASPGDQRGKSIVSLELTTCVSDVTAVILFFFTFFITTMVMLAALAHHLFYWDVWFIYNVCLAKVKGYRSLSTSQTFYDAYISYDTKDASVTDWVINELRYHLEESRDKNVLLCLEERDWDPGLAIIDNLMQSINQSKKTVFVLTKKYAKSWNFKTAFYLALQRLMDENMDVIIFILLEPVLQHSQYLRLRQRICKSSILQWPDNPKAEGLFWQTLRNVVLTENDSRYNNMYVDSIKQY
Briefly: Agonist activity at human TLR8 expressed in HEK293 cells co-expressing secreted alkaline phosphatase assessed as induction of NF-kappaB/AP-1 promoter activity by measuring increase in secreted alkaline phosphatase level by spectrophotometric method. The method in brief: as §1

For assay [6], the target named is Toll-like receptor 2 (Homo sapiens) (UniProt O60603). Briefly: Activity at human TLR2 expressed in HEK293 cells co-expressing secreted alkaline phosphatase assessed as induction of NF-kappaB/AP-1 promoter activity by measuring increase in secreted alkaline phosphatase level by spectrophotometric method. The method in brief:
as §1

Activity calls are given as the source filed them. The rule behind the calls is not given here.

Sequence of Toll-like receptor 3 (Homo sapiens) (O15455 whole entry): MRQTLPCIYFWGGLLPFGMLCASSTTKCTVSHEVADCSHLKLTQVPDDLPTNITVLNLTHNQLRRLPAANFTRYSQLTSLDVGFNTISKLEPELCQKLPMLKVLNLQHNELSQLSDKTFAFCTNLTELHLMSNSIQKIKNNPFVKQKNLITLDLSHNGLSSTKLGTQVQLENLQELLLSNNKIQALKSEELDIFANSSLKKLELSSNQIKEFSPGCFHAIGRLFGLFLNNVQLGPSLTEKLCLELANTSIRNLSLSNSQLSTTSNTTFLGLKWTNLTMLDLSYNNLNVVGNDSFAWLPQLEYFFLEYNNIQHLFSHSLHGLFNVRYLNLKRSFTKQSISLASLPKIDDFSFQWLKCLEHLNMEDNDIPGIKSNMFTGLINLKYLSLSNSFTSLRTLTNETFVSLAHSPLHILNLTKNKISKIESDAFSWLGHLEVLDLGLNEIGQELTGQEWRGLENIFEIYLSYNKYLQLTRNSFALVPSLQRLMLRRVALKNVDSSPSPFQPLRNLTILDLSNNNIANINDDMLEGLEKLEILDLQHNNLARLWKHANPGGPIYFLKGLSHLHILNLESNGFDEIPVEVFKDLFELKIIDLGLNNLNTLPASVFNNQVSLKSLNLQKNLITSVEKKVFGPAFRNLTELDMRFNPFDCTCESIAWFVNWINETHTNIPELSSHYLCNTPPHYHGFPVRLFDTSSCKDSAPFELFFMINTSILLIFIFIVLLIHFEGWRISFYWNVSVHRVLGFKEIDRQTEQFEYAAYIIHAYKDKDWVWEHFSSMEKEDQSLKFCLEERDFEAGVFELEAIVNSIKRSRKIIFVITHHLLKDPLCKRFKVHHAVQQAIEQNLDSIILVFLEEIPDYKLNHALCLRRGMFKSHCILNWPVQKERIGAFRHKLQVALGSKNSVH
Sequence of Toll-like receptor 2 (Homo sapiens) (O60603 whole entry): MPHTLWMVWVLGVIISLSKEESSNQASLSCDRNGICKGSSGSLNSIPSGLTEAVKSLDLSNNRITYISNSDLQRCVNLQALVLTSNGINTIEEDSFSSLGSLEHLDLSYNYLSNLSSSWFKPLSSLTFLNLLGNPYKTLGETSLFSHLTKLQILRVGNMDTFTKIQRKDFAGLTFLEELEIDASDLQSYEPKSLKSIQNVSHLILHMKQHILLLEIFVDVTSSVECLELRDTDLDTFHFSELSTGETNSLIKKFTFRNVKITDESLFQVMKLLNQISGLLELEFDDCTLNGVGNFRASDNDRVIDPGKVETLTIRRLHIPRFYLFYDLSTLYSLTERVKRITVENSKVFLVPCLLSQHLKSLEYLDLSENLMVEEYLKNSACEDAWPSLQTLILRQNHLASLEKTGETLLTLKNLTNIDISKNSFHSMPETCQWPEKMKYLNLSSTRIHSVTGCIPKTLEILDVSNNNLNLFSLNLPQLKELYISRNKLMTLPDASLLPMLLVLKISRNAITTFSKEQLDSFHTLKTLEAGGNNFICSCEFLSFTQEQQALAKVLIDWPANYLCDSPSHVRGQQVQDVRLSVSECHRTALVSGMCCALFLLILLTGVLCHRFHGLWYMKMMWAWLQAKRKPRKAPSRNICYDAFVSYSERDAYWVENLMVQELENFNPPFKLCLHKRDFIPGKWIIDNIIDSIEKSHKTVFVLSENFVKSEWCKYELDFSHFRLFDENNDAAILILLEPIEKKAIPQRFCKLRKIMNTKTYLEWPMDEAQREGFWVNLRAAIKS
Sequence of Toll-like receptor 4 (Homo sapiens) (O00206 whole entry): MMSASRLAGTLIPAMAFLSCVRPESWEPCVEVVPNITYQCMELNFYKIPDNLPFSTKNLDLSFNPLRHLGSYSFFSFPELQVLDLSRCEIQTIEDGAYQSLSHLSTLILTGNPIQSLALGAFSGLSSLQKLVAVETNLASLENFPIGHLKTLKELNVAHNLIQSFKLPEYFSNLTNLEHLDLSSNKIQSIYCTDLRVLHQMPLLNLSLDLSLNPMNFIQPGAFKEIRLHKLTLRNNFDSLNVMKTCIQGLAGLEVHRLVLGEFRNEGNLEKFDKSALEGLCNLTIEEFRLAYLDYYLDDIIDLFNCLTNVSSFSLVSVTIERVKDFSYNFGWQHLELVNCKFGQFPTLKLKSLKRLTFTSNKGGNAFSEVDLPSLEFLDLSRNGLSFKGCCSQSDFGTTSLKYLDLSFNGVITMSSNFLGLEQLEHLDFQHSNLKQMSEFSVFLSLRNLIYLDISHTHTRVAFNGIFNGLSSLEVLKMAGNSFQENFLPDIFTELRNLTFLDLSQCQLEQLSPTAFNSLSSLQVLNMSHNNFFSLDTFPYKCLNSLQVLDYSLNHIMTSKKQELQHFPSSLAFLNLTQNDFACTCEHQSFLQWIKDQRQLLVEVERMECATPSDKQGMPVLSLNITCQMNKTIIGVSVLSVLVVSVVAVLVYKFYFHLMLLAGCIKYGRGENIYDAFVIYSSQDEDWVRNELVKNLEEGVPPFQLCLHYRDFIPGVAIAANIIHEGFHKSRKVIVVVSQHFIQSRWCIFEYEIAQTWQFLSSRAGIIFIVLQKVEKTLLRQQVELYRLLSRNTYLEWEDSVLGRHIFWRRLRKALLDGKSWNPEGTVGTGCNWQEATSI
Sequence of Toll-like receptor 5 (Homo sapiens) (O60602 whole entry): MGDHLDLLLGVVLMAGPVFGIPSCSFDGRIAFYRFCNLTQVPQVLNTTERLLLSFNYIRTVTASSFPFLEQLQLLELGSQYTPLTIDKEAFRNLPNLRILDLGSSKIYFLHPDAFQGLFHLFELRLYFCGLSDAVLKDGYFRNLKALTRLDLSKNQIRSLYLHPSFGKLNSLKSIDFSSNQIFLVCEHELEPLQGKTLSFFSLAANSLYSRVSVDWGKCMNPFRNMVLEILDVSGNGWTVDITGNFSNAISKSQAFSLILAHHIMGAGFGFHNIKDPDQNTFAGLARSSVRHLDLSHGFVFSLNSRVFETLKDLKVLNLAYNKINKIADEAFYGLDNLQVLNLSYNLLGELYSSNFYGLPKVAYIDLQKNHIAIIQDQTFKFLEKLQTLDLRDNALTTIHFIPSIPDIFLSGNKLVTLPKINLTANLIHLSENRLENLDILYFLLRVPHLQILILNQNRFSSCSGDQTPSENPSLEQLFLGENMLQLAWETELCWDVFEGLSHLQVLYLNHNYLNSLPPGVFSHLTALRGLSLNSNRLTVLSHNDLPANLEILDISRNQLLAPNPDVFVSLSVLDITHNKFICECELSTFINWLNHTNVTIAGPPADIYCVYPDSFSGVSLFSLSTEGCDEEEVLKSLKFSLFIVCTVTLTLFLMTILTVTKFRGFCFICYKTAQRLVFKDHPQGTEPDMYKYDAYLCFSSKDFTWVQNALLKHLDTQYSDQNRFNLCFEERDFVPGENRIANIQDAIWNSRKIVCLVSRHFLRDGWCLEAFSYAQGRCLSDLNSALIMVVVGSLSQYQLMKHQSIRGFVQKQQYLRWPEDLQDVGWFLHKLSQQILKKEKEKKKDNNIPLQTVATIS

On to `CCCCNc1nc(N)nc(C)c1CCCN1CCN(c2ccccc2)CC1`, for which the result in assay [1], in assay [3], in assay [4] and in assay [6] was inactive. Besides, the 50% effective concentration (EC50) in assay [2] amounted to 1.16 µM; in assay [5], 0.092 µM.

Turning to `CCCCNc1nc(N)nc(C)c1CCCN1CCN(C)CC1`, the outcome in assay [1], in assay [3], in assay [4] and in assay [6] was inactive. For the same molecule, the EC50 came to 0.251 µM in assay [2] and 0.179 µM in assay [5].

With `C#Cc1c(C)nc(N)nc1NCCCC`, the outcome in assay [1], in assay [3], in assay [4] and in assay [6] was inactive. Besides, in assay [5], the EC50 was determined as 4.9 µM.

Consider `CCCCNc1nc(N)nc(C)c1CCCC`, for which the outcome in assay [1], in assay [3], in assay [4] and in assay [6] was inactive. For the same molecule, the EC50 in assay [2] came to 0.59 µM; in assay [5], 0.78 µM.

In the case of `CCCCNc1nc(N)nc(C)c1CCCC1CCCCC1`, the result in assay [1], in assay [3], in assay [4] and in assay [6] was inactive. Besides, the EC50 in assay [2] was 1.1 µM.

As to `CCCCNc1nc(N)nc(C)c1CCCCN1CCOCC1`, the result in assay [1], in assay [3], in assay [4] and in assay [6] was inactive. Besides, the EC50 in assay [2] was determined as 1.4 µM; in assay [5], 0.128 µM.

As to `CCCCNc1nc(N)nc(C)c1CCCCc1ccccc1`, the outcome in assay [1], in assay [3], in assay [4] and in assay [6] was inactive. Besides, the EC50 in assay [2] was 0.262 µM; in assay [5], 0.857 µM.

For `CCCCNc1nc(N)nc(C)c1CCCCCc1ccccc1`, the result in assay [1], in assay [3], in assay [4] and in assay [6] was inactive. The half-maximal effective concentration (EC50) in assay [2] came out at 0.265 µM; in assay [5], 0.83 µM.

For `CCCCNc1nc(N)nc(C)c1CCCC(C)(C)O`, the result in assay [1], in assay [3], in assay [4] and in assay [6] was inactive. The EC50 turned out to be 2.89 µM in assay [2] and 1.22 µM in assay [5].

For `CCCCNc1nc(N)nc(C)c1CCCn1cccn1`, the result in assay [1], in assay [3], in assay [4] and in assay [6] was inactive. In addition, the EC50 is 0.398 µM in assay [2] and 1.05 µM in assay [5].

As to `CCCCNc1nc(N)nc(C)c1CCCN1CCNCC1`, the result in assay [1], in assay [3], in assay [4] and in assay [6] was inactive. The EC50 in assay [2] came out at 1.64 µM; in assay [5] it was 0.5 µM.

For the molecule `CCCCNc1nc(N)nc(C)c1C#C[Si](C)(C)C`, the outcome in assay [1], in assay [3], in assay [4] and in assay [6] was inactive. Also, the EC50 in assay [5] was 9.24 µM.

On to `CCCCNc1nc(N)nc(C)c1CCCN1CCN(C(=O)OC(C)(C)C)CC1`, for which the outcome in assay [1], in assay [3], in assay [4] and in assay [6] was inactive. Also, in assay [5], the EC50 is 0.3 µM.

For the molecule `CCCCCc1c(C)nc(N)nc1NCCCC`, the result in assay [1], in assay [3], in assay [4] and in assay [6] was inactive. The results for the EC50 in assay [2] and in assay [5] were 0.51 µM and 1.22 µM, respectively.

For the molecule `CCCCNc1nc(N)nc(C)c1CCCN1CCOCC1`, the outcome in assay [1], in assay [3], in assay [4] and in assay [6] was inactive. The EC50 came out at 0.046 µM in assay [2] and 0.28 µM in assay [5].

For `CCCCNc1nc(N)nc(C)c1C#CCN1CCOCC1`, the outcome in assay [1], in assay [3], in assay [4] and in assay [6] was inactive. Further, the EC50 in assay [5] amounted to 16.2 µM.

Regarding `CCCCNc1nc(N)nc(C)c1C#CCc1ccccc1`, the result in assay [1], in assay [3], in assay [4] and in assay [6] was inactive.

Turning to `CCCCNc1nc(N)nc(C)c1C#CCN1CCCCC1`, the outcome in assay [1], in assay [3], in assay [4] and in assay [6] was inactive. The EC50 in assay [5] came out at 3.79 µM.

With `CCCC#Cc1c(C)nc(N)nc1NCCCC`, the result in assay [1], in assay [3], in assay [4] and in assay [6] was inactive. The EC50 in assay [5] was 5 µM.

Take `CCCCNc1nc(N)nc(C)c1CCCN(CC)CC`: the result in assay [1], in assay [3], in assay [4] and in assay [6] was inactive. Also, the EC50 in assay [5] stood at 0.254 µM.
